According to ChEMBL document CHEMBL1126860, “Efficient inhibition of human leukocyte elastase and cathepsin G by saccharin derivatives” (J Med Chem, 1993):
Calls of active or inactive are those of the source. The calls are words filed in the database; no cut-off is given here.

Biological target: T1, Neutrophil elastase (Homo sapiens) (UniProt P08246)
T1 sequence (whole entry): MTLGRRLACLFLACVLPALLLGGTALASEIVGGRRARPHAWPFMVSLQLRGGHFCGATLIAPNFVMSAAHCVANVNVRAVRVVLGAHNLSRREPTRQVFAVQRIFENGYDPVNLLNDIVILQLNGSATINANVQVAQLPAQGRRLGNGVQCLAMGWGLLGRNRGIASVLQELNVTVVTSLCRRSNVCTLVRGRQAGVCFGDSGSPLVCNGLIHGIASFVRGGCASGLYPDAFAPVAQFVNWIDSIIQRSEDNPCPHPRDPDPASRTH
Experiment: Apparent second-order inactivation rate constant was evaluated against human leukocyte Elastase; Inactive
Format: functional
Method in brief: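 Incubation method: human leukocyte elastase (300 nM) with inhibitor in 0.1 M HEPES, pH 7.25, 1% DMSO. Aliquots withdrawn periodically and assayed for residual activity with methoxysuccinyl-Ala-Ala-Pro-Val p-nitroanilide. Pseudo-first-order k_obs taken from slopes of ln(Et/Eo) versus time, then expressed as k_obs/[I] (M⁻¹ s⁻¹). Kinetics analysed by the Kitz–Wilson method.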

In the case of `O=C1c2ccccc2S(=O)(=O)N1CO`, the “K obs / 1 1/Ms” value is reported as “inactive”.

Biological target: T1, Neutrophil elastase (Homo sapiens)
Experiment: Apparent second-order inactivation rate constant was evaluated against human leukocyte Elastase
Format: functional

In order of rising K obs / 1 1/Ms:
1. O=C1c2ccccc2S(=O)(=O)N1Cn1ccnc1  40
2. CC(=O)OCN1C(=O)c2ccccc2S1(=O)=O  140
3. O=C(CS(=O)(=O)c1ccccc1)OCN1C(=O)c2ccccc2S1(=O)=O  780
4. O=C(C[S+]([O-])c1ccccc1)OCN1C(=O)c2ccccc2S1(=O)=O (stereo unspecified)  800
5. O=C(CSc1ccccc1)OCN1C(=O)c2ccccc2S1(=O)=O  1790
6. O=C(/C=C/c1ccccc1)OCN1C(=O)c2ccccc2S1(=O)=O  2240
7. O=C(CCc1ccccc1)OCN1C(=O)c2ccccc2S1(=O)=O  2280
8. O=C1c2ccccc2S(=O)(=O)N1CF  4750
9. O=C(/C=C\Sc1ccccc1)OCN1C(=O)c2ccccc2S1(=O)=O  5700
10. O=C(/C=C/Sc1ccccc1)OCN1C(=O)c2ccccc2S1(=O)=O  8390
